Apaf-1 inh = blocks human Apaf-1 apoptosome activity | O14727 | reconstituted apoptosome caspase-3 activity, DEVD-Rh110 fluorescence | inhibition, % at 20 µM | 330,000 tested, 0.71% active | AID 489030; active = inhibition of at least 40% at 20 µM;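 note: plate controls were DMSO wells for no effect and DEVD-CHO caspase inhibitor wells for full effect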
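System – cell-free apoptosome with Apaf-1, procaspase-3 and caspase-9 · Buffer or medium – pH 7.5 Hepes buffer with CHAPS, BSA, DTT · Also added – cytochrome c with DEVD-Rh110 · Times – 30 min compound preincubation, 50 min activation, room temperature · Technique – Rh110 fluorescence intensity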
MEKK2wt PB1 HTS = raises or lowers MEK5 binding to wildtype human MEKK2 PB1 domain; bead flow cytometry, Alexa488-MEK5 binding to MEKK2 WT; actives lie on both sides; AID 1531; binding response (% of control), % at 10 µM; 290,000 tested, 1.1% active; in the data active = binding response below about 67% or above about 130%
MEKK3 PB1 HTS = modulators (inhibitors or enhancers) of MEK5 binding to human MEKK3 PB1 domain | bead-based flow cytometry, Alexa488-MEK5 binding to MEKK3; actives lie on both sides; 0 = blocked by unlabeled MEK5, 100 = vehicle | binding response (% of control), % at 10 µM | 290,000 tested, 1.4% active | Q99759;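 active = binding response more than 3 SD above or below the average of its plate-row segment, actives on both sides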;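 note: Alexa488 bead fluorescence after subtracting the streptavidin-only scavenger bead signal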
MEKK2 mut-MEK5 = signal of MEK5 binding to mutant human MEKK2 PB1 domain | bead flow cytometry, Alexa488-MEK5 binding to MEKK2 mutant | percent response, % at 10 µM | 290,000 tested, 0.35% active; in the data active = percent response above about 24%, passing the limit was not always enough
Pemphigus Ab inh = inhibitors of pemphigus antibody binding to human desmoglein-3; 310,000 tested, 0.48% active; binding (percent of control), % at 10 µM; DSG3-coupled beads, scFv-anti-DSG3-GFP binding, flow cytometry; stronger effect = lower value; P32926; AID 588358;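 active = binding more than 3 SD below its plate's average and above zero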;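 note: hits lower antibody fragment binding to DSG3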
UBC13 polyUb = inhibitors of human UBC13 polyubiquitin chain formation | 330,000 tested, 0.47% active | TR-FRET | P61088 | inhibition, % at 20 µM; in the data active = inhibition above about 45%, passing the limit was not always enough
Target sequence (P61088 whole entry, looked up): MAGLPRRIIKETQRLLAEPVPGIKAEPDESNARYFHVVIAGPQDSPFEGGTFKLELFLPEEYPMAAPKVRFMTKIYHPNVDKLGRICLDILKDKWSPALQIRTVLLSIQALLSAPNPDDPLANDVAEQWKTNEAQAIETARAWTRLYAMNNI
MEKK2wt confirm = raises or lowers MEK5 binding to wildtype human MEKK2, retest; shares compounds with MEKK3 PB1 HTS; bead flow cytometry, Alexa488-MEK5 binding to MEKK2 WT; actives lie on both sides; binding response (% of control), % at 10 µM; 5,900 tested, 2.4% active; in the data active = binding response below about 16% or above about 210%; inactive = in between
MEKK2mut-MEK5 = signal of MEK5 binding to mutant human MEKK2, retest | AID 1893 | bead flow cytometry, Alexa488-MEK5 binding to MEKK2 mutant | shares compounds with MEKK3 PB1 HTS | 5,900 tested, 2% active | percent response, % at 10 µM; in the data active = percent response mostly above about 71%, no sharp cut-off; inactive = mostly below about 38%;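 note: higher means compound restores mutant binding toward wildtype level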
MEKK3-MEK5 inh = MEKK3-MEK5 PB1 inhibition, single concentration confirmation; shares compounds with MEKK3 PB1 HTS; AID 1894; bead flow cytometry, Alexa488-MEK5 binding to MEKK3; stronger effect = lower value; binding response (% of control), % at 10 µM; 5,900 tested, 1.8% active;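 active = binding response below 72% of control, or above a set upper limit, though filed actives all read lower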;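 note: 100% = DMSO only wells and 0% = binding blocked by excess unlabeled MEK5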
The depositor's hits bear a star; [ ] = remark or other dose. Shown are actives, neighbours in structure and some others; about 3.2% of the full set was active somewhere.

Results for CCN1CCN(c2c(Cl)cccc2NC(=O)c2ccc3c(c2)OCCO3)CC1 ?
Apaf-1 inh: 6; MEKK2wt PB1 HTS: 68; MEKK3 PB1 HTS: 48*[inhibitor]; MEKK2 mut-MEK5: -24; Pemphigus Ab inh: 105; UBC13 polyUb: -1; MEKK2wt confirm: 110; MEKK2mut-MEK5: 3; MEKK3-MEK5 inh: 104

Results for COc1ccc(CCC(=O)NNC(=O)Cn2nc(C)cc2C)cc1 ?
Apaf-1 inh: -9; MEKK2wt PB1 HTS: 108; MEKK3 PB1 HTS: 102; MEKK2 mut-MEK5: 3; Pemphigus Ab inh: 105; UBC13 polyUb: 11

What do the screens show for `CC(C)n1cc(CN2CCC(C(=O)Nc3ccc(Oc4ccccc4F)cc3)CC2)cn1`?
Apaf-1 inh: 13; MEKK2wt PB1 HTS: 133; MEKK3 PB1 HTS: 107; MEKK2 mut-MEK5: 11; Pemphigus Ab inh: 110; UBC13 polyUb: 10

What do the screens show for `CCc1nnc(NC(=O)CSc2ccc(-c3cccs3)nn2)s1`?
Apaf-1 inh: 11; MEKK2wt PB1 HTS: 83; MEKK3 PB1 HTS: 90; MEKK2 mut-MEK5: -11; Pemphigus Ab inh: 108; UBC13 polyUb: -21

How did Cc1cc(N/N=C/c2cccc(Cl)c2)nc(NCc2ccccc2)n1 do in these assays?
Apaf-1 inh: 19; MEKK2wt PB1 HTS: 149*; MEKK3 PB1 HTS: 99; MEKK2 mut-MEK5: 35; Pemphigus Ab inh: 106; UBC13 polyUb: 18; MEKK2wt confirm: 174; MEKK2mut-MEK5: 52; MEKK3-MEK5 inh: 110

What do the screens show for `CCOc1ccc2nc3cc(N=Nc4ccc(N)nc4N)ccc3c(N)c2c1`?
Pemphigus Ab inh: 117

How did Cc1ccc(-c2nc3ccccc3c(=O)n2NC(=O)c2cccs2)cc1 do in these assays?
Apaf-1 inh: 0; MEKK2wt PB1 HTS: 104; MEKK3 PB1 HTS: 129*; MEKK2 mut-MEK5: 1; Pemphigus Ab inh: 101; UBC13 polyUb: 2; MEKK2wt confirm: 99; MEKK2mut-MEK5: 0; MEKK3-MEK5 inh: 101

What do the screens show for `CCN1C(=O)CSC1=Nc1ccc(C(=O)OC)cc1`?
Pemphigus Ab inh: 95

How did COC(=O)CCC(=O)OC1(C)C(=O)C2=CN(Cc3ccco3)C(c3ccc(OC)cc3)=CC2=C(Br)C1=O (stereo not drawn) do in these assays?
Apaf-1 inh: 8; MEKK2wt PB1 HTS: 86; MEKK3 PB1 HTS: 85; MEKK2 mut-MEK5: -4; UBC13 polyUb: -65

Results for Cn1ncc2c(Nc3ccc4ccccc4c3)ncnc21 ?
Apaf-1 inh: 11; MEKK2wt PB1 HTS: 19*[inhibitor]; MEKK3 PB1 HTS: 14*[inhibitor]; MEKK2 mut-MEK5: -29; Pemphigus Ab inh: 136; UBC13 polyUb: -4; MEKK2wt confirm: 102; MEKK2mut-MEK5: -3; MEKK3-MEK5 inh: 100

Results for CCN1C(=O)[C@H]2[C@@H](c3ccc(C(F)(F)F)cc3)N[C@]3(CCCN(Cc4ccc(C)cc4)C3=O)[C@H]2C1=O ?
Pemphigus Ab inh: 109

Results for CCOc1ccc(CN(C)C(=O)CCN2C(=O)c3ccccc3C2=O)cc1OC ?
Apaf-1 inh: 0; MEKK2wt PB1 HTS: 99; MEKK3 PB1 HTS: 100; MEKK2 mut-MEK5: -4; UBC13 polyUb: -3

How did CN(C)C(CNC(=O)c1ccc(NS(=O)(=O)c2ccc3[nH]c(=O)[nH]c3c2)cc1)c1ccccc1 (stereo not drawn) do in these assays?
Apaf-1 inh: -3; Pemphigus Ab inh: 122; UBC13 polyUb: -6
